{"source": "paper PMC7925372", "about": "(Journal of thrombosis and haemostasis : JTH, 2021)", "key": {"warfarin-resistant rats": {"tested_on": "warfarin-resistant rats", "conditions": "cited from earlier work"}, "[1]": {"conditions": "cited from earlier work"}, "[2]": {"tested_on": "VKD carboxylation in UBIAD1-knockout FIXgla-PC/HEK293 cells", "experiment": "VKD carboxylation in UBIAD1-knockout FIXgla-PC/HEK293 reporter cells", "format": "cell-based, human", "conditions": "increasing concentrations, 24 hours"}, "[3]": {"tested_on": "VKD carboxylation of reporter-protein FIXgla-PC in FIXgla-PC/HEK293 cells", "format": "cell-based, human", "conditions": "24 hours", "method_in_brief": "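FIXgla-PC/HEK293 cells are HEK293 cells stably expressing protein C whose Gla domain is swapped for factor IX's. They were cultured 24 h with test compound, either fixed at 1 μM or at increasing concentrations, as carboxylation substrate. FIXgla-PC carboxylation efficiency was measured by ELISA directly on culture medium. Activity was expressed relative to vitamin K1 set at 100%. Background activity comes from residual K vitamins in fetal bovine serum.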"}, "VKOR W59R": {"molecular_target": "T1, VKOR W59R (Homo sapiens, UniProt Q9BQB6, W59R)", "T1 sequence (Q9BQB6 1-163 W59R)": "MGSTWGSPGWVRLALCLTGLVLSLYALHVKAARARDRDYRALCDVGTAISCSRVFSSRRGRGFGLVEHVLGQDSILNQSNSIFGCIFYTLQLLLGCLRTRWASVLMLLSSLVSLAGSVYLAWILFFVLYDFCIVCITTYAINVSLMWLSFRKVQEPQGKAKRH", "experiment": "Inhibition potency of VKAs on VKOR mutation expressed in DGKO reporter cells", "format": "cell-based", "conditions": "read-out: IC50 ± standard deviation, 5 μM KO, 24 hours"}, "wild-type VKOR": {"tested_on": "wild-type VKOR", "experiment": "Inhibition potency of VKAs on VKOR transiently expressed in DGKO reporter cells", "format": "cell-based, human"}, "[4]": {"tested_on": "VKD carboxylation of FIXgla-PC in FIXgla-PC/HEK293 cells (KO as substrate)", "experiment": "Inhibition of VKD carboxylation in FIXgla-PC/HEK293 cells with 5 μM KO", "format": "cell-based, human"}, "VKOR F55A": {"molecular_target": "T2, VKOR F55A (Homo sapiens, UniProt Q9BQB6, F55A)", "T2 sequence (Q9BQB6 1-163 F55A)": "T1 sequence (Q9BQB6 1-163 W59R) with F55A, R59W", "experiment": "Inhibition potency of VKAs on VKOR mutation expressed in DGKO reporter cells", "format": "cell-based"}, "GGCX": {"tested_on": "GGCX", "experiment": "In vitro vitamin K epoxidation activity assay with GGCX enriched microsomes", "format": "biochemical", "conditions": "FLEEL, FIX-propeptide, KH2, 100 μM compound"}, "[5]": {"tested_on": "KO reductase (reduction of KO to vitamin K1)", "experiment": "HPLC-based KO reductase activity in GGCX-knockout HEK293 cells", "format": "cell-based, human", "conditions": "GGCX-knockout HEK293, 10 μM KO, 10 μM compound, 6 hours", "method_in_brief": "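GGCX-knockout FIXgla-PC/HEK293 cells (CRISPR-Cas9) were incubated 6 h in medium with 10 μM KO, with or without 10 μM test compound; DMSO-treated cells served as control. K vitamins were extracted from the cells and analysed by reversed-phase HPLC. KO reductase activity was scored as vitamin K1 formed, with vitamin E acetate as standard.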"}, "[6]": {"tested_on": "vitamin K reductase (DGKO reporter cells)", "format": "cell-based, human", "conditions": "increasing concentrations"}, "VKOR A26P": {"molecular_target": "T3, VKOR A26P (Homo sapiens, UniProt Q9BQB6, A26P)", "T3 sequence (Q9BQB6 1-163 A26P)": "T1 sequence (Q9BQB6 1-163 W59R) with A26P, R59W", "experiment": "Inhibition potency of VKAs on VKOR mutation expressed in DGKO reporter cells", "format": "cell-based"}, "VKOR L128R": {"molecular_target": "T4, VKOR L128R (Homo sapiens, UniProt Q9BQB6, L128R)", "T4 sequence (Q9BQB6 1-163 L128R)": "T1 sequence (Q9BQB6 1-163 W59R) with R59W, L128R", "experiment": "Inhibition potency of VKAs on VKOR mutation expressed in DGKO reporter cells", "format": "cell-based", "conditions": "read-out: IC50 ± standard deviation, 5 μM KO, 24 hours"}, "HEK293 reporter cells": {"tested_on": "HEK293 reporter cells", "experiment": "Cell viability assay in reporter cells", "format": "cell-based, human", "conditions": "corresponding concentrations of the carboxylation assay"}, "[7]": {"tested_on": "VKD carboxylation of FIXgla-PC in FIXgla-PC/HEK293 cells", "format": "cell-based, human", "conditions": "3 μM inhibitor, increasing concentrations of vitamin K1, 24 hours"}, "vitamin K reductase": {"tested_on": "vitamin K reductase", "experiment": "HPLC-based vitamin K reductase activity", "format": "cell-based, human", "conditions": "DGKO cells, 10 μM vitamin K1, 10 μM compound, 6 hours", "method_in_brief": "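Reporter cells lacking endogenous VKOR and VKORL (TALEN double knockout) were cultured 6 h with 10 μM vitamin K1, with or without 10 μM test compound; DMSO was the control. Cellular K vitamins were extracted for reversed-phase HPLC. Unstable KH2 was not measured; reduction was coupled to epoxidation, and activity was read as KO produced.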"}, "VKOR Y139F": {"molecular_target": "T5, VKOR Y139F (Homo sapiens, UniProt Q9BQB6, Y139F)", "T5 sequence (Q9BQB6 1-163 Y139F)": "T1 sequence (Q9BQB6 1-163 W59R) with R59W, Y139F", "experiment": "Inhibition potency of VKAs on VKOR mutation expressed in DGKO reporter cells", "format": "cell-based", "conditions": "read-out: IC50 ± standard deviation, 5 μM KO, 24 hours"}, "[8]": {"tested_on": "UBIAD1-dependent VKD carboxylation", "format": "cell-based, human", "conditions": "UBIAD1 transiently expressed in UBIAD1-knockout cells, increasing concentrations", "method_in_brief": "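FIXgla-PC/HEK293 reporter cells with UBIAD1 knocked out by CRISPR-Cas9 were transiently transfected with UBIAD1 cDNA. Transfected cells were cultured with increasing concentrations of vitamin K analogue. FIXgla-PC carboxylation efficiency in the medium was then measured by ELISA, normalised to vitamin K1 as 100%.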"}, "[9]": {"tested_on": "naturally occurring VKOR mutations", "conditions": "cell-based functional study; cited from earlier work"}, "[10]": {"tested_on": "UBIAD1 (MK-4 production in HEK293 cells)", "experiment": "Conversion of vitamin K derivatives to MK-4 in FIXgla-PC/HEK293 cells", "format": "cell-based, human", "conditions": "10 μM VK-K-COT plus 5 μM warfarin, 6 hours, HPLC"}, "[11]": {"conditions": "1 μM vitamin K derivative as substrate, FIXgla-PC/HEK293"}}, "note": "Residue numbers refer to the chain shown, from its start."}
{"smiles": "C/C(=C\\CC1=C(Cl)C(=O)c2ccccc2C1=O)CCCC(C)CCCC(C)CCCC(C)C", "note": "(stereo not shown) [Chloro-K]", "values": [{"measurement": "anticoagulant effect in warfarin-resistant rats", "setting": "warfarin-resistant rats", "value": "effective anticoagulant"}, {"measurement": "antagonism of vitamin K", "setting": "[1]", "value": "potent antagonist of vitamin K"}]}
{"smiles": "CC(C)=CCC/C(C)=C/CC/C(C)=C/CC/C(C)=C/CC1=C(C)C(=O)c2ccccc2C1=O", "note": "[MK-4, menaquinone-4]", "values": [{"measurement": "support of VKD carboxylation as substrate in UBIAD1-knockout cells", "setting": "[2]", "value": "can efficiently support VKD carboxylation"}]}
{"smiles": "CC1=C(Cc2ccccc2)C(=O)c2ccccc2C1=O", "note": "[VK-M-Ben]", "values": [{"measurement": "carboxylation activity (vitamin K1 normalized to 100%)", "setting": "[3]; [11]", "value": 3, "unit": "%"}, {"measurement": "carboxylation activity as substrate, in words", "setting": "[3]; [11]", "value": "abolished carboxylation activity"}]}
{"smiles": "CC1=C(CC2=CC=CC=CC=C2)C(=O)c2ccccc2C1=O", "note": "[VK-M-COT]", "values": [{"measurement": "IC50", "setting": "VKOR W59R", "value": "615 ± 101", "unit": "nM"}, {"measurement": "IC50 variation between warfarin-resistant VKOR mutations and wild-type VKOR", "setting": "wild-type VKOR; A26P, F55A, W59R, L128R, Y139F vs wild type", "value": "less than 3 fold"}, {"measurement": "inhibition of reporter-protein carboxylation, KO as substrate", "setting": "[4]; FIXgla-PC/HEK293, 5 μM KO, increasing concentrations", "value": "inhibited reporter-protein carboxylation"}, {"measurement": "inhibition potency lower than warfarin (fold)", "setting": "[4]; IC50 ratio to warfarin, FIXgla-PC/HEK293, 5 μM KO", "value": "~ 20 fold"}, {"measurement": "IC50", "setting": "VKOR F55A; read-out: IC50 ± standard deviation, VKOR F55A in DGKO cells, 5 μM KO, 24 hours", "value": "249 ± 66", "unit": "nM"}, {"measurement": "GGCX vitamin K epoxidation activity", "setting": "GGCX", "value": "inhibits GGCX activity for vitamin K epoxidation"}, {"measurement": "reduction of KO to vitamin K1 (HPLC)", "setting": "[5]", "value": "significantly decreased"}, {"measurement": "inhibition of reporter-protein carboxylation, vitamin K1 as substrate", "setting": "[6]", "value": "inhibited reporter-protein carboxylation"}, {"measurement": "IC50", "setting": "VKOR A26P; read-out: IC50 ± standard deviation, VKOR A26P in DGKO cells, 5 μM KO, 24 hours", "value": "487 ± 75", "unit": "nM"}, {"measurement": "IC50", "setting": "VKOR L128R", "value": "575 ± 132", "unit": "nM"}, {"measurement": "cytotoxicity (cell viability)", "setting": "HEK293 reporter cells", "value": "not due to the cytotoxicity"}, {"measurement": "reversal of inhibition of VKD carboxylation by vitamin K1", "setting": "[7]", "value": "can be reversed equally with higher concentrations of vitamin K1"}, {"measurement": "carboxylation activity as substrate, in words", "setting": "[3]; [11]", "value": "activity lower than the background activity (DMSO)"}, {"measurement": "dose-response of VKD carboxylation on concentration titration", "setting": "[3]; increasing concentrations of vitamin K derivative", "value": "inhibitory dose-response curve"}, {"measurement": "reduction of vitamin K (production of KO, HPLC)", "setting": "vitamin K reductase", "value": "significantly decreased"}, {"measurement": "IC50", "setting": "VKOR Y139F", "value": "658 ± 54", "unit": "nM"}]}
{"smiles": "CC1=CC(=O)c2ccccc2C1=O", "note": "[menadione]", "values": [{"measurement": "support of VKD carboxylation as substrate in UBIAD1-knockout cells", "setting": "[2]", "value": "unable to support reporter-protein carboxylation"}, {"measurement": "VKD carboxylation activity after re-introduction of UBIAD1", "setting": "[8]", "value": "regained VKD carboxylation activity"}]}
{"smiles": "CC1=C(C/C=C(\\C)CCC[C@H](C)CCC[C@H](C)CCCC(C)C)C(=O)c2ccccc2C1=O", "note": "[vitamin K1, phylloquinone]", "values": [{"measurement": "support of VKD carboxylation as substrate in UBIAD1-knockout cells", "setting": "[2]", "value": "can efficiently support VKD carboxylation"}]}
{"smiles": "CC(=O)CC(c1ccccc1)c1c(O)c2ccccc2oc1=O", "note": "(stereo not shown) [warfarin, reference compound]", "values": [{"measurement": "effect of warfarin-resistant VKOR mutations on inhibition potency", "setting": "wild-type VKOR; all warfarin-resistant VKOR mutations tested vs wild type", "value": "up to 400 fold"}, {"measurement": "IC50", "setting": "[4]; Homo sapiens, HEK293, 24 h, read-out: IC50 for VKD carboxylation", "value": 12.5, "unit": "nM"}, {"measurement": "increase of IC50 compared to wild-type VKOR", "setting": "VKOR F55A; F55A vs wild type", "value": 417, "unit": "fold"}, {"measurement": "variation of warfarin resistance among naturally occurring VKOR mutations", "setting": "[9]", "value": "over 100 fold"}, {"measurement": "increase of IC50 compared to wild-type VKOR", "setting": "VKOR A26P; A26P vs wild type", "value": 60, "unit": "fold"}, {"measurement": "MK-4 epoxide in cells on VKOR inactivation", "setting": "[10]", "value": "MK-4 epoxide accumulated"}, {"measurement": "reversal of inhibition of VKD carboxylation by vitamin K1", "setting": "[7]", "value": "can be reversed equally with higher concentrations of vitamin K1"}]}
